Test results: PubChem BioAssay AID493091 (Sanford-Burnham Center for Chemical Genomics, 2011)
About 3,000 (0.88%) of roughly 340,000 compounds were called active.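 Rule for the calls: active = inhibition above about 50% at 20 µM (limit read from the data); inactive = the rest.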 Many of the other results were omitted from the sample, so actives are more common in it than they were.

Each molecule was assayed against Carboxy-terminal domain RNA polymerase II polypeptide A small phosphatase 1 (Homo sapiens) (UniProt Q9GZU7) (assay: Scp-1 phosphatase inhibitors, primary screen, biochemical, colorimetric, uHTS (AID 493091;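 note: plate controls were DMSO wells with enzyme for no effect and wells lacking enzyme for full effect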)). Conditions: Recombinant Scp1, phosphopeptide, malachite green phosphate absorbance; at 20 µM; stronger effect = higher value.
How it was run: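 Incubation: 45 min enzyme reaction at room temperature / System: truncated SCP-1 phosphatase (76-261aa) / Reagent: Phospho 17-mer peptide substrate / Buffer or medium: Acidic Tris acetate buffer with magnesium and detergent / Signal: absorbance at 630 nm / Doses: one concentration, 20 µM, with 1.0% DMSO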

Chain of Carboxy-terminal domain RNA polymerase II polypeptide A small phosphatase 1 (Homo sapiens) (Q9GZU7 76-261 limits assumed): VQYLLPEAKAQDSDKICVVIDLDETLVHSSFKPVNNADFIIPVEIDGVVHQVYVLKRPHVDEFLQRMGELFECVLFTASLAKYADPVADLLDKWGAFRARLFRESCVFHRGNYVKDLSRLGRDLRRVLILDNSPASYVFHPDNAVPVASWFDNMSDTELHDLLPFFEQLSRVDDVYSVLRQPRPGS

inhibition, inactive:
Cc1cccc(N2CCN(Cc3nc(C4CC4)no3)CC2)n1 -8.45%
COc1ccc(C(=O)N(Cc2ccccc2)c2ccc(C)cc2)cc1S(=O)(=O)N1CCOCC1 -6.19%
Cn1c(N)c(C(=O)COC(=O)c2cccc(S(=O)(=O)N3CCOCC3)c2)c(=O)n(C)c1=O 3.96%
CN1CCN(C2Cc3ccc(Cl)cc3Sc3ccc(F)cc32)CC1 (stereo unspecified) -3.27%
COc1ccc(C2=Nc3cc(C)ccc3OC2)cc1 -3.61%
O=C(CCCOc1ccccc1)NNC(=O)c1ccc(Cl)cc1 0.5%
O=C(Cc1ccc([N+](=O)[O-])cc1)N/N=C/c1ccco1 -11.8%
CCn1cc(CN2CCC(C(=O)Nc3cccc(-c4cccc(Cl)c4)c3)CC2)c(C)n1 -4.7%
COc1ccc(NS(=O)(=O)c2cccc3nsnc23)cc1Cl -12.1%
CCN(CC)CCN(C(=O)c1cccc([N+](=O)[O-])c1)c1nc2ccc(OC)cc2s1 -1.97%
O=C(COC(=O)CNC(=O)C1CCCCC1)Nc1cccc(F)c1 -6.06%
O=C(NCCC1=CCCCC1)c1ccc(-n2cncn2)cc1 0.7%
COc1ccc(-n2cnnc2SCC(=O)Nc2cccc([N+](=O)[O-])c2)cc1 -10.7%
C#CCOc1ccc(/C=C2/C(=O)NN(c3ccccc3)C2=O)cc1OC -4.73%
NC(=O)CCN1CCN(S(=O)(=O)/C=C/c2ccccc2)CC1 5.89%
Cc1nc2cc(NC(=O)CSc3nc4c(C)cccc4cc3C#N)ccc2s1 20.8%
Cc1c(OC(C)C(=O)N[C@@H](Cc2ccccc2)C(=O)O)ccc2c3c(c(=O)oc12)CCCC3 (stereo partly specified) 4.1%
CCOc1ccc(NC(=O)C2CC(=O)N=C(N)S2)cc1 (stereo unspecified) -10.8%
COc1ccc(OC)c(NC(=O)Cc2cccs2)c1 14.5%
O=C1CC2(CCN(C(=O)COc3ccc(F)cc3)CC2)Oc2ccccc21 1.25%
CCOc1cc(NC(=O)CCl)c(OCC)cc1NC(C)=O -1.31%
O=P(O)(CP(=O)(c1ccccc1)c1ccccc1)c1ccccc1 -4.63%
CCOCCCNC(=S)Nc1ccc2nc(N3CCN(CC)CC3)cc(C)c2c1 -1.55%
Cc1ccc(C(=O)COC(=O)CCN2C(=O)C3C4CC(C(Br)C4Br)C3C2=O)cc1 (stereo unspecified) -7.42%
COCCn1c(C)cc(C(=O)COC(=O)CNC(=O)c2ccco2)c1C -7.15%
Cc1ccc(/C=C/C(=O)Nc2cc(S(=O)(=O)N3CCCCCC3)ccc2OCC(F)(F)F)o1 -9.11%
O=C(CSc1ncn[nH]1)Nc1ccnc2ccccc12 -9.75%
COC(=O)c1cccc(NC(=O)c2cccc(N3C(=O)CCC3=O)c2)c1 -7.64%
Cc1ccccc1CSc1nnc(-c2ccccn2)n1N -3.67%
O=C(NC(=S)Nc1ccc(Cl)c(C(=O)O)c1)c1cncc(Br)c1 5.31%
COc1cc(/C=C2/C(=O)NN(c3cccc(Cl)c3)C2=O)cc(Br)c1O 2.98%
O=C(N/N=C/c1ccccc1O)/C(=C/c1ccccc1)CCO -13.2%
CCN1/C(=C\c2ccc3ccccc3[n+]2CC)Sc2cc(C)ccc21 21.8%
CC(=O)c1cccc(NC(=O)N2CCCC2C(=O)NCCc2ccccc2)c1 (stereo unspecified) -7.73%
CN(CCOc1ccccc1)C(=O)c1cc(-c2ccco2)nc2ccccc12 49%
CC1(C)CC(=O)C2=C(C1)NCN(CCCN1CCOCC1)C2 -1.79%
CCN(CC)S(=O)(=O)c1cccc(-c2n[nH]c(=S)n2/N=C/c2ccc(C(=O)OC)cc2)c1 -7.1%
Cc1ccc(-c2c3c(=O)n(C)c(=O)n(C)c3cn2-n2cnnc2)cc1 -6%
COc1ccccc1N(CC(=O)NC1CCCC1)C(=O)C1(C)CC(=O)N=C2C=CC(C)=CN21 (stereo unspecified) -2.31%
O=C(CN1C(=O)COc2ccc(Cl)cc21)N1CCOCC1 3.98%
O=C(COC(=O)[C@H](Cc1ccccc1)NC(=O)c1cccs1)Nc1cc(F)ccc1F -10.5%
CCC(C)N1CC(=O)N2Cc3[nH]c4ccccc4c3C[C@H]2C1=O (stereo partly specified) -3.96%

inhibition, active:
O=C(Nc1ccc(-c2nnc(-c3ccccc3)o2)cc1)c1ccc(Br)o1 73%
COc1ccc(OC)c(NC(=O)CSc2nc(-c3ccccc3)cc(=O)[nH]2)c1 81.5%
Cc1c(CC(=O)N2CCN(C(=O)C3COc4ccccc4O3)CC2)c(=O)oc2c(O)c(O)ccc12 (stereo unspecified) 79.7%
COCCNC(=O)Nc1ccc2nc(-c3ccco3)c(-c3ccco3)nc2c1 79.6%
N#Cc1c(-c2cccs2)nc(SCC(=O)c2ccc(Br)cc2)[nH]c1=O 64.9%
Cc1ccc(NC(=O)COc2ccc(/C=N\NC(=O)c3cccnc3)cc2)cc1C 73%
O=C(COc1ccc(-n2cnnn2)cc1)Nc1ccccc1Cl 58.7%
Cc1ccc(S(=O)(=O)Nc2nc(C)cc(-n3nc(C)cc3C)n2)cc1 84.1%
C=CC1=C(C(=O)O)N2C(=O)[C@@H](NC(=O)/C(=N\OCC(=O)O)c3csc(N)n3)[C@H]2SC1 71%
